Key:
Format in all cases: ADME, organism-based
[1] = test system: Rattus norvegicus; assay: Biodistribution of [125I]IBF in blood was determined in rats 15 minutes after intraveneous injection; conditions: in vivo, iv, 0.25 h
Method in brief: (§1)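 Male Sprague–Dawley rats (225–300 g) with free access to food and water. Under halothane anesthesia they received [125I]IBF (8–10 μCi in 0.2 mL saline) into the femoral vein. Rats were killed by cardiac excision under halothane at the stated time. Organs were weighed and gamma-counted, and % dose/organ was taken against diluted aliquots of the injectate. Blood was assumed to be 7% of body weight and muscle 40%.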

[2] = test system: Rattus norvegicus; assay: Biodistribution of [125I]-IBF in blood was determined in rats 2 minutes after intraveneous injection; conditions: in vivo, iv; method in brief: as §1
[3] = test system: Rattus norvegicus; assay: Biodistribution of [125I]IBF in blood was determined in rats 30 minutes after intraveneous injection; conditions: in vivo, iv, 0.5 h; method in brief: as §1
[4] = test system: Rattus norvegicus; assay: Biodistribution of [125I]-IBF in blood was determined in rats 60 minutes after intraveneous injection; conditions: in vivo, iv, 1 h; method in brief: as §1
[5] = test system: Rattus norvegicus; assay: Biodistribution of [125I]IBF in blood was determined in rats 120 minutes after intraveneous injection; conditions: in vivo, iv, 2 h; method in brief: as §1
[6] = test system: Rattus norvegicus; assay: Biodistribution of [125I]IBF in brain was determined in rats 15 minutes after intraveneous injection; conditions: in vivo, iv, 0.25 h; method in brief: as §1
[7] = test system: Rattus norvegicus; assay: Biodistribution of [125I]IBF in brain was determined in rats 2 minutes after intraveneous injection; conditions: in vivo, iv; method in brief: as §1
[8] = test system: Rattus norvegicus; assay: Biodistribution of [125I]IBF in brain was determined in rats 60 minutes after intraveneous injection; conditions: in vivo, iv, 1 h; method in brief: as §1
[9] = test system: Rattus norvegicus; assay: Biodistribution of [125I]IBF in brain was determined in rats 120 minutes after intraveneous injection; conditions: in vivo, iv, 2 h; method in brief: as §1
[10] = test system: Rattus norvegicus; assay: Biodistribution of [125I]IBF in brain/blood was determined in rats 15 minutes after intraveneous injection; conditions: in vivo, iv, 0.25 h
[11] = test system: Rattus norvegicus; assay: Biodistribution of [125I]IBF in brain/blood was determined in rats 2 minutes after intraveneous injection; conditions: in vivo, iv
[12] = test system: Rattus norvegicus; assay: Biodistribution of [125I]IBF in brain/blood was determined in rats 30 minutes after intraveneous injection; conditions: in vivo, iv, 0.5 h
[13] = test system: Rattus norvegicus; assay: Biodistribution of [125I]IBF in brain/blood was determined in rats 60 minutes after intraveneous injection; conditions: in vivo, iv, 1 h
[14] = test system: Rattus norvegicus; assay: Biodistribution of [125I]IBF in brain/blood was determined in rats 120 minutes after intraveneous injection; conditions: in vivo, iv, 2 h
[15] = test system: Rattus norvegicus; assay: Biodistribution of [125I]IBF in heart was determined in rats 15 minutes after intraveneous injection; conditions: in vivo, iv, 0.25 h; method in brief: as §1
[16] = test system: Rattus norvegicus; assay: Biodistribution of [125I]IBF in heart was determined in rats 2 minutes after intraveneous injection; conditions: in vivo, iv; method in brief: as §1
[17] = test system: Rattus norvegicus; assay: Biodistribution of [125I]-IBF in heart was determined in rats 30 minutes after intraveneous injection; conditions: in vivo, iv, 0.5 h; method in brief: as §1
[18] = test system: Rattus norvegicus; assay: Biodistribution of [125I]-IBF in heart was determined in rats 120 minutes after intraveneous injection; conditions: in vivo, iv, 2 h; method in brief: as §1
[19] = test system: Rattus norvegicus; assay: Biodistribution of [125I]IBF in kidney was determined in rats 15 minutes after intraveneous injection; conditions: in vivo, iv, 0.25 h; method in brief: as §1
[20] = test system: Rattus norvegicus; assay: Biodistribution of [125I]IBF in kidney was determined in rats 2 minutes after intraveneous injection; conditions: in vivo, iv; method in brief: as §1
[21] = test system: Rattus norvegicus; assay: Biodistribution of [125I]IBF in kidney was determined in rats 30 minutes after intraveneous injection; conditions: in vivo, iv, 0.5 h; method in brief: as §1
[22] = test system: Rattus norvegicus; assay: Biodistribution of [125I]IBF in kidney was determined in rats 60 minutes after intraveneous injection; conditions: in vivo, iv, 1 h; method in brief: as §1
[23] = test system: Rattus norvegicus; assay: Biodistribution of [125I]IBF in kidney was determined in rats 120 minutes after intraveneous injection; conditions: in vivo, iv, 2 h; method in brief: as §1
[24] = test system: Rattus norvegicus; assay: Biodistribution of [125I]IBF in liver was determined in rats 15 minutes after intraveneous injection; conditions: in vivo, iv, 0.25 h; method in brief: as §1
[25] = test system: Rattus norvegicus; assay: Biodistribution of [125I]IBF in liver was determined in rats 2 minutes after intraveneous injection; conditions: in vivo, iv; method in brief: as §1
[26] = test system: Rattus norvegicus; assay: Biodistribution of [125I]IBF in liver was determined in rats 30 minutes after intraveneous injection; conditions: in vivo, iv, 0.5 h; method in brief: as §1
[27] = test system: Rattus norvegicus; assay: Biodistribution of [125I]IBF in srtiatum was determined in rats 15 minutes after intraveneous injection; conditions: in vivo, iv, 0.25 h
[28] = test system: Rattus norvegicus; assay: Biodistribution of [125I]IBF in striatum was determined in rats 2 minutes after intraveneous injection; conditions: in vivo, iv
Method in brief: (§2)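 Male Sprague–Dawley rats (225–300 g) with free access to food and water were anesthetized with halothane. Each received 0.2 mL saline containing 8–10 μCi [125I]IBF into the femoral vein and was killed by cardiac excision under halothane at set times. Organs were weighed and gamma-counted, and uptake was calculated against diluted aliquots of the injected dose.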

[29] = test system: Rattus norvegicus; assay: Biodistribution of [125I]IBF in striatum was determined in rats 30 minutes after intraveneous injection; conditions: in vivo, iv, 0.5 h; method in brief: as §2
[30] = test system: Rattus norvegicus; assay: Biodistribution of [125I]IBF in striatum was determined in rats 60 minutes after intraveneous injection; conditions: in vivo, iv, 1 h; method in brief: as §2

## CCN1CCC[C@H]1CNC(=O)c1cc(I)cc2c1OCC2
[1]
  Dose/organ: 1.8%
[2]
  Dose/organ: 3.5%
[3]
  Dose/organ: 1.26%
[4]
  Dose/organ: 0.98%
[5]
  Dose/organ: 0.23%
[6]
  Dose/organ: 0.54%
[7]
  Dose/organ: 0.98%
[8]
  Dose/organ: 0.17%
[9]
  Dose/organ: 0.07%
[10]
  Dose/organ: 3.01
[11]
  Dose/organ: 2.64
[12]
  Dose/organ: 2.26
[13]
  Dose/organ: 1.9
[14]
  Dose/organ: 1.53
[15]
  Dose/organ: 0.2%
[16]
  Dose/organ: 0.81%
[17]
  Dose/organ: 0.11%
[18]
  Dose/organ: 0.02%
[19]
  Dose/organ: 2.92%
[20]
  Dose/organ: 7.58%
[21]
  Dose/organ: 1.58%
[22]
  Dose/organ: 1.01%
[23]
  Dose/organ: 0.68%
[24]
  Dose/organ: 16.16%
[25]
  Dose/organ: 16.32%
[26]
  Dose/organ: 11.59%
[27]
  Dose/organ: 0.842%
[28]
  Dose/organ: 0.743%
[29]
  Dose/organ: 0.66%
[30]
  Dose/gram: 0.705 % dose/g

Source: ChEMBL document CHEMBL1125116 (J Med Chem, 1990)
